Data taken from ChEMBL document CHEMBL3739383, “Cyanohydrin as an Anchoring Group for Potent and Selective Inhibitors of Enterovirus 71 3C Protease” (J Med Chem, 2015).

Columns and labels:
[1] = Inhibition of EV71 protease 3C using NMA-IEALFQGPPK(DNP)FR as substrate preincubated for 30 mins followed by substrate addition measured after 2 hrs by FRET analysis; design: species or system Enterovirus A71
[2] = Cytotoxicity against human Rhabdomyosarcoma cells after 24 hrs by WST-1 cell proliferation assay; type: cell-based
Procedure, shortened: (§1)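 EC50 (antiviral) or CC50 (cytotoxicity) values are averaged over three independent experiments, with error given as SEM (n=3).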

Enterovirus A71 = assay: Antiviral activity against EV71 pseudotype virus infected in human Rhabdomyosarcoma cells assessed as reduction in viral replication after 24 hrs by Bright-Glo Luciferase Assay; type: functional, organism-based; settings: Enterovirus A; procedure, shortened: as §1
[3] = Toxicity in iv dosed mouse measured for 24 hrs; type: organism-based; settings: in vivo
Procedure, shortened: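 Acute toxicity study in mice dosed by intravenous injection; the read-out is LD50 in mg/kg.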

[4] = Inhibition of EV71 protease 3C using Dabcyl-KTSAVLQSGFRKME-Edans as substrate by fluorescence analysis; design: species or system Enterovirus A71

SMILES	IC50 [1]	CC50 at 24 h [2]	EC50 (Enterovirus A71)	LD50 at 24 h [3]	IC50 [4]
O=C[C@H](C[C@@H]1CCCNC1=O)NC(=O)[C@H](Cc1ccccc1)NC(=O)/C=C/c1ccccc1	540 nM	> 100000 nM	260 nM		
N#CC(O)[C@H](C[C@@H]1CCCNC1=O)NC(=O)[C@H](Cc1ccccc1)NC(=O)/C=C/c1ccccc1 (some centres undefined)	1130 nM	> 100000 nM	120 nM		
N#CC[C@H](C[C@@H]1CCCNC1=O)NC(=O)[C@H](Cc1ccccc1)NC(=O)/C=C/c1ccccc1	> 10000 nM	> 100000 nM	28400 nM		
CCCNC(=O)C(=O)[C@H](C[C@@H]1CCCNC1=O)NC(=O)[C@H](Cc1ccccc1)NC(=O)/C=C/c1ccccc1	9490 nM	> 100000 nM	4590 nM		
N#CC(OC(=S)Oc1ccccc1)[C@H](C[C@@H]1CCCNC1=O)NC(=O)[C@H](Cc1ccccc1)NC(=O)/C=C/c1ccccc1 (some centres undefined)	1050 nM	> 100000 nM	150 nM		
Cc1cc(C(=O)N[C@@H](Cc2ccc(F)cc2)C(=O)N[C@H](C=O)C[C@@H]2CCCNC2=O)no1	100 nM	> 100000 nM	110 nM		
N#C[C@H](C[C@@H]1CCCNC1=O)NC(=O)[C@H](Cc1ccccc1)NC(=O)/C=C/c1ccccc1	> 10000 nM	> 100000 nM	> 100000 nM		
CC(=O)OC(C#N)[C@H](C[C@@H]1CCCNC1=O)NC(=O)[C@H](Cc1ccccc1)NC(=O)/C=C/c1ccccc1 (some centres undefined)	1620 nM	> 100000 nM	100 nM		
Cc1cc(C(=O)N[C@@H](Cc2ccc(F)cc2)C(=O)N[C@@H](C[C@@H]2CCCNC2=O)[C@H](O)C#N)no1	310 nM	> 100000 nM	45 nM		
CCCNC(=O)C(O)[C@H](C[C@@H]1CCCNC1=O)NC(=O)[C@H](Cc1ccccc1)NC(=O)/C=C/c1ccccc1 (some centres undefined)	> 10000 nM	> 100000 nM	> 100000 nM		
Cc1cc(C(=O)N[C@@H](Cc2ccc(F)cc2)C(=O)N[C@@H](C[C@@H]2CCCNC2=O)[C@@H](O)C#N)no1	270 nM	> 100000 nM	48 nM	96.5 mg/kg	
O=C(/C=C/c1ccccc1)N[C@@H](Cc1ccccc1)C(=O)N[C@H](CO)C[C@@H]1CCCNC1=O	> 10000 nM	> 100000 nM	> 100000 nM		
Cc1cc(C(=O)N[C@@H](Cc2ccc(F)cc2)C(=O)N[C@@H](C[C@@H]2CCCNC2=O)C(O)C#N)no1 (some centres undefined)	280 nM	> 100000 nM	56 nM		
O=C[C@H](C[C@@H]1CCNC1=O)NC(=O)[C@H](Cc1ccccc1)NC(=O)/C=C/c1ccccc1	3810 nM	> 100000 nM	3070 nM		
CCOC(=O)/C=C/[C@H](C[C@@H]1CCNC1=O)NC(=O)[C@@H](CC(=O)[C@@H](NC(=O)c1cc(C)on1)C(C)C)Cc1ccc(F)cc1 [RUPINTRIVIR]					2300 nM
